Experimental data published in ChEMBL document CHEMBL1156778, “Synthesis and structure-activity studies of biphenyl analogues of the tuberculosis drug (6S)-2-nitro-6-{[4-(trifluoromethoxy)benzyl]oxy}-6,7-dihydro-5H-imidazo[2,1-b][1,3]oxazine (PA-824)” (J Med Chem, 2010).
≈ marks a conversion by molar mass, not a printed value.

Each compound was assayed on Mycobacterium tuberculosis (assay: Antitubercular activity against Mycobacterium tuberculosis H37Rv in aerobic condition after 7 days by microplate alamar blue assay). Settings: 168 h.
Assay type: functional
Procedure, shortened: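 M. tuberculosis H37Rv, replicating culture; 8-day microplate assay with Alamar blue added on day 7 to read growth. […] Mean of at least two independent determinations ± SD.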
For `Nc1cccc(-c2ccc(CO[C@@H]3COc4nc([N+](=O)[O-])cn4C3)cc2)c1`, the MIC was 0.12 µM (≈ 0.044 µg/mL). `O=[N+]([O-])c1cn2c(n1)OC[C@@H](OCc1ccc(-c3ccccc3F)cc1)C2` showed an MIC of 0.19 µM (≈ 0.0702 µg/mL). Compound `N#Cc1ccc(-c2cccc(CO[C@@H]3COc4nc([N+](=O)[O-])cn4C3)c2)cc1` has an MIC of 0.23 µM (≈ 0.0866 µg/mL). In the case of `O=[N+]([O-])c1cn2c(n1)OC[C@@H](OCc1ccc(-c3cc(F)c(F)c(F)c3)cc1)C2`, the MIC is reported as 0.04 µM (≈ 0.0162 µg/mL). For `CC(C)(C)OCc1ccc(-c2ccc(CO[C@@H]3COc4nc([N+](=O)[O-])cn4C3)cc2)cc1`, the MIC was 0.077 µM (≈ 0.0337 µg/mL). In the case of `O=[N+]([O-])c1cn2c(n1)OC[C@@H](OCc1ccc(-c3cccc(F)c3)cc1)C2`, the MIC is reported as 0.045 µM (≈ 0.0166 µg/mL). `N#Cc1cccc(-c2ccc(CO[C@@H]3COc4nc([N+](=O)[O-])cn4C3)cc2)c1` showed an MIC of 0.12 µM (≈ 0.0452 µg/mL). `O=[N+]([O-])c1cn2c(n1)OC[C@@H](OCc1ccc(-c3ccc(Cl)cc3)cc1)C2` was tested, and the MIC was 0.015 µM (≈ 0.00579 µg/mL). For `O=[N+]([O-])c1cn2c(n1)OC[C@@H](OCc1cccc(-c3ccc4ccccc4c3)c1)C2`, the MIC was 0.12 µM (≈ 0.0482 µg/mL). `CC(C)c1ccc(-c2ccc(CO[C@@H]3COc4nc([N+](=O)[O-])cn4C3)cc2)cc1` showed an MIC of 0.1 µM (≈ 0.0393 µg/mL). For `COc1cccc(Cl)c1-c1ccc(CO[C@@H]2COc3nc([N+](=O)[O-])cn3C2)cc1`, the MIC was 0.055 µM (≈ 0.0229 µg/mL). `O=[N+]([O-])c1cn2c(n1)OC[C@@H](OCc1cccc(-c3ccc(OC(F)F)cc3)c1)C2` gave an MIC of 0.06 µM (≈ 0.025 µg/mL). Work on `O=[N+]([O-])c1cn2c(n1)OC[C@@H](OCc1ccc(-c3ccccc3OC(F)(F)F)cc1)C2` yielded an MIC of 0.035 µM (≈ 0.0152 µg/mL). In the case of `COc1ccc(-c2ccc(CO[C@@H]3COc4nc([N+](=O)[O-])cn4C3)cc2)cc1`, the MIC is reported as 0.065 µM (≈ 0.0248 µg/mL). Work on `O=[N+]([O-])c1cn2c(n1)OC[C@@H](OCc1ccc(-c3ccc(Cl)c(O)c3)cc1)C2` yielded an MIC of 0.2 µM (≈ 0.0804 µg/mL). Compound `O=[N+]([O-])c1cn2c(n1)OC[C@@H](OCc1ccc(-c3cccc(Cl)c3)cc1)C2` has an MIC of 0.06 µM (≈ 0.0231 µg/mL). `O=[N+]([O-])c1cn2c(n1)OC[C@@H](OCc1ccc(-c3ccccc3Oc3ccccc3)cc1)C2` showed an MIC of 0.06 µM (≈ 0.0266 µg/mL). `N#Cc1cccc(-c2cccc(CO[C@@H]3COc4nc([N+](=O)[O-])cn4C3)c2)c1` showed an MIC of 0.17 µM (≈ 0.064 µg/mL). Work on `O=[N+]([O-])c1cn2c(n1)OC[C@@H](OCc1ccc(-c3ccccc3)cc1)C2` yielded an MIC of 0.045 µM (≈ 0.0158 µg/mL). `O=[N+]([O-])c1cn2c(n1)OC[C@@H](OCc1ccc(-c3ccccc3O)cc1)C2` was tested, and the MIC was 0.12 µM (≈ 0.0441 µg/mL). `O=[N+]([O-])c1cn2c(n1)OC[C@@H](OCc1ccc(-c3ccc(F)c(F)c3)cc1)C2` gave an MIC of 0.03 µM (≈ 0.0116 µg/mL). `O=[N+]([O-])c1cn2c(n1)OC[C@@H](OCc1ccc(-c3cccc(OCCO)c3)cc1)C2` was tested, and the MIC was 0.46 µM (≈ 0.189 µg/mL). With `O=[N+]([O-])c1cn2c(n1)OC[C@@H](OCc1ccc(-c3ccc(-c4ccccc4)cc3)cc1)C2` the MIC was 0.09 µM (≈ 0.0385 µg/mL). `COc1ccccc1-c1ccc(CO[C@@H]2COc3nc([N+](=O)[O-])cn3C2)cc1` showed an MIC of 0.065 µM (≈ 0.0248 µg/mL). In the case of `O=[N+]([O-])c1cn2c(n1)OC[C@@H](OCc1cccc(-c3ccc(C(F)(F)F)cc3)c1)C2`, the MIC is reported as 0.12 µM (≈ 0.0503 µg/mL).

Each compound was assayed on Vero (assay: Cytotoxicity against african green monkey Vero cells after 72 hrs by MTS assay). Settings: Chlorocebus sabaeus.
Assay type: cell-based
Procedure, shortened: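 VERO cells (CCL-81), 72 h exposure, tetrazolium dye read-out.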
`Nc1cccc(-c2ccc(CO[C@@H]3COc4nc([N+](=O)[O-])cn4C3)cc2)c1` was tested, and the IC50 was > 125 µM. With `O=[N+]([O-])c1cn2c(n1)OC[C@@H](OCc1ccc(-c3ccccc3F)cc1)C2` the IC50 was > 125 µM. For `N#Cc1ccc(-c2cccc(CO[C@@H]3COc4nc([N+](=O)[O-])cn4C3)c2)cc1`, the IC50 was > 125 µM. For `O=[N+]([O-])c1cn2c(n1)OC[C@@H](OCc1ccc(-c3cc(F)c(F)c(F)c3)cc1)C2`, the IC50 was > 125 µM. In the case of `CC(C)(C)OCc1ccc(-c2ccc(CO[C@@H]3COc4nc([N+](=O)[O-])cn4C3)cc2)cc1`, the IC50 is reported as > 125 µM. For `O=[N+]([O-])c1cn2c(n1)OC[C@@H](OCc1ccc(-c3cccc(F)c3)cc1)C2`, the IC50 was > 125 µM. In the case of `N#Cc1cccc(-c2ccc(CO[C@@H]3COc4nc([N+](=O)[O-])cn4C3)cc2)c1`, the IC50 is reported as > 125 µM. In the case of `O=[N+]([O-])c1cn2c(n1)OC[C@@H](OCc1ccc(-c3ccc(Cl)cc3)cc1)C2`, the IC50 is reported as > 125 µM. For `O=[N+]([O-])c1cn2c(n1)OC[C@@H](OCc1cccc(-c3ccc4ccccc4c3)c1)C2`, the IC50 was > 125 µM. `CC(C)c1ccc(-c2ccc(CO[C@@H]3COc4nc([N+](=O)[O-])cn4C3)cc2)cc1` was tested, and the IC50 was > 125 µM. For `COc1cccc(Cl)c1-c1ccc(CO[C@@H]2COc3nc([N+](=O)[O-])cn3C2)cc1`, the IC50 was > 125 µM. In the case of `O=[N+]([O-])c1cn2c(n1)OC[C@@H](OCc1cccc(-c3ccc(OC(F)F)cc3)c1)C2`, the IC50 is reported as > 125 µM. In the case of `O=[N+]([O-])c1cn2c(n1)OC[C@@H](OCc1ccc(-c3ccccc3OC(F)(F)F)cc1)C2`, the IC50 is reported as > 125 µM. With `COc1ccc(-c2ccc(CO[C@@H]3COc4nc([N+](=O)[O-])cn4C3)cc2)cc1` the IC50 was > 125 µM. With `O=[N+]([O-])c1cn2c(n1)OC[C@@H](OCc1ccc(-c3ccc(Cl)c(O)c3)cc1)C2` the IC50 was > 125 µM. For `O=[N+]([O-])c1cn2c(n1)OC[C@@H](OCc1ccc(-c3cccc(Cl)c3)cc1)C2`, the IC50 was > 125 µM. For `O=[N+]([O-])c1cn2c(n1)OC[C@@H](OCc1ccc(-c3ccccc3Oc3ccccc3)cc1)C2`, the IC50 was > 125 µM. `N#Cc1cccc(-c2cccc(CO[C@@H]3COc4nc([N+](=O)[O-])cn4C3)c2)c1` was tested, and the IC50 was > 125 µM. With `O=[N+]([O-])c1cn2c(n1)OC[C@@H](OCc1ccc(-c3ccccc3)cc1)C2` the IC50 was > 125 µM. In the case of `O=[N+]([O-])c1cn2c(n1)OC[C@@H](OCc1ccc(-c3ccccc3O)cc1)C2`, the IC50 is reported as > 125 µM. For `O=[N+]([O-])c1cn2c(n1)OC[C@@H](OCc1ccc(-c3ccc(F)c(F)c3)cc1)C2`, the IC50 was > 125 µM. In the case of `O=[N+]([O-])c1cn2c(n1)OC[C@@H](OCc1ccc(-c3cccc(OCCO)c3)cc1)C2`, the IC50 is reported as > 125 µM. `O=[N+]([O-])c1cn2c(n1)OC[C@@H](OCc1ccc(-c3ccc(-c4ccccc4)cc3)cc1)C2` was tested, and the IC50 was > 125 µM. `COc1ccccc1-c1ccc(CO[C@@H]2COc3nc([N+](=O)[O-])cn3C2)cc1` was tested, and the IC50 was > 125 µM. With `O=[N+]([O-])c1cn2c(n1)OC[C@@H](OCc1cccc(-c3ccc(C(F)(F)F)cc3)c1)C2` the IC50 was > 125 µM.

What follows are compounds tested on Mycobacterium tuberculosis (assay: Antitubercular activity against Mycobacterium tuberculosis H37Rv in anaerobic condition after 7 days by low oxygen recovery assay). Settings: 168 h.
Assay type: functional
Work on `Nc1cccc(-c2ccc(CO[C@@H]3COc4nc([N+](=O)[O-])cn4C3)cc2)c1` yielded an MIC of 1.4 µM (≈ 0.513 µg/mL). `O=[N+]([O-])c1cn2c(n1)OC[C@@H](OCc1ccc(-c3ccccc3F)cc1)C2` gave an MIC of 0.67 µM (≈ 0.247 µg/mL). Work on `N#Cc1ccc(-c2cccc(CO[C@@H]3COc4nc([N+](=O)[O-])cn4C3)c2)cc1` yielded an MIC of 4.8 µM (≈ 1.81 µg/mL). In the case of `O=[N+]([O-])c1cn2c(n1)OC[C@@H](OCc1ccc(-c3cc(F)c(F)c(F)c3)cc1)C2`, the MIC is reported as 0.76 µM (≈ 0.308 µg/mL). With `CC(C)(C)OCc1ccc(-c2ccc(CO[C@@H]3COc4nc([N+](=O)[O-])cn4C3)cc2)cc1` the MIC was 3.1 µM (≈ 1.36 µg/mL). `O=[N+]([O-])c1cn2c(n1)OC[C@@H](OCc1ccc(-c3cccc(F)c3)cc1)C2` showed an MIC of 2.2 µM (≈ 0.813 µg/mL). With `N#Cc1cccc(-c2ccc(CO[C@@H]3COc4nc([N+](=O)[O-])cn4C3)cc2)c1` the MIC was 1.3 µM (≈ 0.489 µg/mL). In the case of `O=[N+]([O-])c1cn2c(n1)OC[C@@H](OCc1ccc(-c3ccc(Cl)cc3)cc1)C2`, the MIC is reported as 2.7 µM (≈ 1.04 µg/mL). `O=[N+]([O-])c1cn2c(n1)OC[C@@H](OCc1cccc(-c3ccc4ccccc4c3)c1)C2` was tested, and the MIC was 3.2 µM (≈ 1.28 µg/mL). `CC(C)c1ccc(-c2ccc(CO[C@@H]3COc4nc([N+](=O)[O-])cn4C3)cc2)cc1` was tested, and the MIC was > 32 µM. `COc1cccc(Cl)c1-c1ccc(CO[C@@H]2COc3nc([N+](=O)[O-])cn3C2)cc1` showed an MIC of 0.74 µM (≈ 0.308 µg/mL). `O=[N+]([O-])c1cn2c(n1)OC[C@@H](OCc1cccc(-c3ccc(OC(F)F)cc3)c1)C2` gave an MIC of 2.8 µM (≈ 1.17 µg/mL). In the case of `O=[N+]([O-])c1cn2c(n1)OC[C@@H](OCc1ccc(-c3ccccc3OC(F)(F)F)cc1)C2`, the MIC is reported as 0.97 µM (≈ 0.422 µg/mL). `COc1ccc(-c2ccc(CO[C@@H]3COc4nc([N+](=O)[O-])cn4C3)cc2)cc1` was tested, and the MIC was 6.8 µM (≈ 2.59 µg/mL). With `O=[N+]([O-])c1cn2c(n1)OC[C@@H](OCc1ccc(-c3ccc(Cl)c(O)c3)cc1)C2` the MIC was 2.1 µM (≈ 0.844 µg/mL). Work on `O=[N+]([O-])c1cn2c(n1)OC[C@@H](OCc1ccc(-c3cccc(Cl)c3)cc1)C2` yielded an MIC of 1.6 µM (≈ 0.617 µg/mL). Compound `O=[N+]([O-])c1cn2c(n1)OC[C@@H](OCc1ccc(-c3ccccc3Oc3ccccc3)cc1)C2` has an MIC of 1.8 µM (≈ 0.798 µg/mL). `N#Cc1cccc(-c2cccc(CO[C@@H]3COc4nc([N+](=O)[O-])cn4C3)c2)c1` was tested, and the MIC was 3.7 µM (≈ 1.39 µg/mL). Work on `O=[N+]([O-])c1cn2c(n1)OC[C@@H](OCc1ccc(-c3ccccc3)cc1)C2` yielded an MIC of 3.9 µM (≈ 1.37 µg/mL). For `O=[N+]([O-])c1cn2c(n1)OC[C@@H](OCc1ccc(-c3ccccc3O)cc1)C2`, the MIC was 4.6 µM (≈ 1.69 µg/mL). For `O=[N+]([O-])c1cn2c(n1)OC[C@@H](OCc1ccc(-c3ccc(F)c(F)c3)cc1)C2`, the MIC was 1.2 µM (≈ 0.465 µg/mL). For `O=[N+]([O-])c1cn2c(n1)OC[C@@H](OCc1ccc(-c3cccc(OCCO)c3)cc1)C2`, the MIC was 5.4 µM (≈ 2.22 µg/mL). With `O=[N+]([O-])c1cn2c(n1)OC[C@@H](OCc1ccc(-c3ccc(-c4ccccc4)cc3)cc1)C2` the MIC was > 32 µM. For `COc1ccccc1-c1ccc(CO[C@@H]2COc3nc([N+](=O)[O-])cn3C2)cc1`, the MIC was 1.4 µM (≈ 0.534 µg/mL). With `O=[N+]([O-])c1cn2c(n1)OC[C@@H](OCc1cccc(-c3ccc(C(F)(F)F)cc3)c1)C2` the MIC was 2.9 µM (≈ 1.22 µg/mL).
